Data reported in ChEMBL document CHEMBL2150909, “Imidazo[1,2-a]pyridines: orally active positive allosteric modulators of the metabotropic glutamate 2 receptor” (J Med Chem, 2012).

Assays:
[1] = biological target: T1, Metabotropic glutamate receptor 2 (Homo sapiens, UniProt Q14416); test: Agonist activity at human mGlu 2 expressed in CHO cells by PAM assay relative to glutamate; type: functional, cell-based
Procedure, shortened: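 The assay measured [35S]GTPγS binding to membranes from CHO cells expressing human mGluR2. Cells were butyrate-stimulated (5 mM, 24 h) before membranes were prepared. Membranes were preincubated for 30 min at 30 °C in HEPES pH 7.4 buffer (NaCl, MgCl2, 50 μM GDP) with compound (0.3 nM–50 μM, 11 concentrations) plus EC25 glutamate. [35S]GTPγS (0.1 nM final) was then added for 30 min at 30 °C. Bound label was collected by filtration and counted. Runs were done at least in triplicate with duplicate points, and a four-parameter logistic fit gave the values.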
Target sequence in this assay (Q14416 19-872 limits assumed): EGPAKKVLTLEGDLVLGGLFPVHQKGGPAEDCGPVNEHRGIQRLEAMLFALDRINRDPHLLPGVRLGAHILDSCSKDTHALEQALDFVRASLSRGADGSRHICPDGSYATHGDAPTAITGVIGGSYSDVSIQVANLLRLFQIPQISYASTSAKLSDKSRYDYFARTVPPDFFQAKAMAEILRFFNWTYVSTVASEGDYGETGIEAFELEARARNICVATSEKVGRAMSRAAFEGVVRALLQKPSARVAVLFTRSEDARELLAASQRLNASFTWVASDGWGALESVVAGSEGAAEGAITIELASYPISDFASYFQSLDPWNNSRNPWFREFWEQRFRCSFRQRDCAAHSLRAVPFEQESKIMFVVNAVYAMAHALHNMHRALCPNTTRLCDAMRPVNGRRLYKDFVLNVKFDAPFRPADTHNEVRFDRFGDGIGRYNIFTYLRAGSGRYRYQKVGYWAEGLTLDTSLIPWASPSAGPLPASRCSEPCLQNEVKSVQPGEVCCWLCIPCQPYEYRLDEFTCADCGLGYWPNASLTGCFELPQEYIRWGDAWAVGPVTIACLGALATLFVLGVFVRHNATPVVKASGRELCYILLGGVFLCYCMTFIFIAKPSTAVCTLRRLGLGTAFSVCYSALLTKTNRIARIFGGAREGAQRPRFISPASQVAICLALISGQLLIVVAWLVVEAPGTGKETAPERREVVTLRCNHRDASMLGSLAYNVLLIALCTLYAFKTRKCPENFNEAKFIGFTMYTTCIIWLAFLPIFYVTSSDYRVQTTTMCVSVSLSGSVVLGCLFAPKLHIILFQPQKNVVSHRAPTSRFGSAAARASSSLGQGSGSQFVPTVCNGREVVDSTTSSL

[2] = Metabolic stability of Sprague-Dawley rat liver microsomes assessed as compound metabolized at 5 uM after 15 mins; type: ADME, Microsome; conditions: read-out: Drug metabolism
Procedure, shortened: (§1)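 Test compound at 5 μM incubated 15 min with rat or human liver microsomes; read-out is percent of compound metabolized.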

[3] = biological target: T1, Metabotropic glutamate receptor 2; test: Agonist activity at human mGlu 2 expressed in CHO cells assessed as [35S]GTPgammaS binding by liquid scintillation analysis; type: functional, cell-based
Procedure, shortened: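 Membranes from butyrate-stimulated (5 mM, 24 h) CHO cells expressing human mGlu2. Preincubated 30 min at 30 °C in HEPES pH 7.4 with NaCl, MgCl2, 50 μM GDP and saponin; modulator 0.3 nM–50 μM, no added glutamate. [35S]GTPγS 0.1 nM final, 30 min at 30 °C, filtered, scintillation counted. Nonspecific binding defined with cold GTP; 11 concentrations in duplicate, ≥3 curves.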
Target sequence in this assay (Q14416 whole entry): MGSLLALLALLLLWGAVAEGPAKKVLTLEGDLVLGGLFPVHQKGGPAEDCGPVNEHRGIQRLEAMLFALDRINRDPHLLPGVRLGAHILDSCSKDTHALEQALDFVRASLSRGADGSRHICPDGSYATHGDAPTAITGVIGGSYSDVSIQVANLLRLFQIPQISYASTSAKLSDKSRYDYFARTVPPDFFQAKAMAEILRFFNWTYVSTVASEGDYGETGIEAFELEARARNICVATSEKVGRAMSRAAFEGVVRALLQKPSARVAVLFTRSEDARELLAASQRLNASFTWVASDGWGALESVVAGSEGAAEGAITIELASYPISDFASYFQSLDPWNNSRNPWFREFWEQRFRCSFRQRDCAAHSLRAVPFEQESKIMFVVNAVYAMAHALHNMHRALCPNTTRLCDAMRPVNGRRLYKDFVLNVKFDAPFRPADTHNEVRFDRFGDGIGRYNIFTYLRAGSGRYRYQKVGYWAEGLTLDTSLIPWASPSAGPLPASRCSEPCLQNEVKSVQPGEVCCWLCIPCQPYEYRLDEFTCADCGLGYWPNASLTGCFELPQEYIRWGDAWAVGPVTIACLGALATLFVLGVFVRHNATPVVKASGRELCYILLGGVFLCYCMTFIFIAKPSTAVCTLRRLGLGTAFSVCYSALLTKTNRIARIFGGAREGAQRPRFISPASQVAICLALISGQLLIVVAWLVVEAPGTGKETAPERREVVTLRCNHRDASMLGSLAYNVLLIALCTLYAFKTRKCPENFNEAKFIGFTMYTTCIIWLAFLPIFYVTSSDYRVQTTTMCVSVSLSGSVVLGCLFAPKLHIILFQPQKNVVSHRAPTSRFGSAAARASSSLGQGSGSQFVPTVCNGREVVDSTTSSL

[4] = Metabolic stability of human liver microsomes assessed as compound metabolized at 5 uM after 15 mins; type: ADME, Microsome; conditions: read-out: Drug metabolism; procedure, shortened: as §1
[5] = Plasma concentration in Sprague-Dawley rat at 10 mg/kg, sc after 4 hrs; type: ADME, organism-based; parameters: dose 10 mg/kg, route subcutaneous
Procedure, shortened: (§2)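 Male Sprague−Dawley rats given 10 mg/kg subcutaneously, vehicle 20% HP-β-CD at pH 4. Plasma (ng/mL) and brain (ng/g) drug levels determined at the listed post-dose time; B/P ratio derived from them. Values are geometric means of at least two runs ± SEM.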

[6] = Ratio of drug level in brain to plasma of Sprague-Dawley rat at 10 mg/kg, sc after 2 hrs; type: ADME, organism-based; parameters: dose 10 mg/kg, route subcutaneous; conditions: read-out: BPR; procedure, shortened: as §2
[7] = Plasma concentration in Sprague-Dawley rat at 10 mg/kg, sc after 1 hr; type: ADME, organism-based; parameters: dose 10 mg/kg, route subcutaneous; procedure, shortened: as §2
[8] = Ratio of drug level in brain to plasma of Sprague-Dawley rat at 10 mg/kg, sc after 4 hrs; type: ADME, organism-based; parameters: dose 10 mg/kg, route subcutaneous; conditions: brain and plasma, read-out: BPR; procedure, shortened: as §2
[9] = Plasma concentration in Sprague-Dawley rat at 10 mg/kg, sc after 2 hrs; type: ADME, organism-based; parameters: dose 10 mg/kg, route subcutaneous; procedure, shortened: as §2
[10] = Drug uptake in Sprague-Dawley rat brain at 10 mg/kg, sc after 2 hrs; type: ADME, organism-based; parameters: dose 10 mg/kg, route subcutaneous; conditions: read-out: Drug uptake
Procedure, shortened: (§3)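 Brain exposure in male Sprague-Dawley rats after a 10 mg/kg subcutaneous dose, vehicle 20% HP-β-CD at pH 4. Brain level measured in ng/g alongside plasma in ng/mL; geometric mean of at least two runs ± SEM.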

[11] = Ratio of drug level in brain to plasma of Sprague-Dawley rat at 10 mg/kg, sc after 1 hr; type: ADME, organism-based; parameters: dose 10 mg/kg, route subcutaneous; conditions: read-out: BPR; procedure, shortened: as §2
[12] = Drug uptake in Sprague-Dawley rat brain at 10 mg/kg, sc after 4 hrs; type: ADME, organism-based; parameters: dose 10 mg/kg, route subcutaneous; conditions: read-out: Drug uptake; procedure, shortened: as §3
[13] = Drug uptake in Sprague-Dawley rat brain at 10 mg/kg, sc after 1 hr; type: ADME, organism-based; parameters: dose 10 mg/kg, route subcutaneous; conditions: read-out: Drug uptake; procedure, shortened: as §3
[14] = Tmax in Sprague-Dawley rat at 10 mg/kg, po and 2.5 mg/kg, iv; type: ADME, organism-based; conditions: in vivo
Procedure, shortened: (§4)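 Rat PK: compounds formulated in 20% HP-β-CD at pH 4 and given orally and intravenously. Values are geometric means of at least two runs ± SEM.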

[15] = Plasma concentration in SPF Swiss mouse at 10 mg/kg, sc after 4 hrs; type: ADME, organism-based; parameters: dose 10 mg/kg, route subcutaneous
Procedure, shortened: (§5)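 Male Swiss SPF mice dosed subcutaneously at 10 mg/kg in 20% HP-β-CD, pH 4. Brain levels measured in ng/g and plasma levels in ng/mL at the stated time, with brain/plasma ratio; geometric mean of at least two runs ± SEM.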

[16] = Oral bioavailability in Sprague-Dawley rat at 10 mg/kg; type: ADME, organism-based; conditions: in vivo
Procedure, shortened: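 Male Sprague-Dawley rats given 10 mg/kg orally and/or 1.25 mg/kg intravenously; compound formulated in 20% HP-β-CD at pH 4. Cmax, tmax, AUC0−inf, t1/2, clearance and oral bioavailability F derived from plasma levels; geometric mean of at least two runs ± SEM.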

[17] = Cmax in Sprague-Dawley rat at 10 mg/kg, po and 2.5 mg/kg, iv; type: ADME, organism-based; conditions: in vivo; procedure, shortened: as §4
[18] = Drug uptake in SPF Swiss mouse brain at 10 mg/kg, sc after 1 hr; type: ADME, organism-based; parameters: dose 10 mg/kg, route subcutaneous; conditions: read-out: Drug uptake; procedure, shortened: as §5
[19] = Ratio of drug level in brain to plasma of SPF Swiss mouse at 10 mg/kg, sc after 4 hrs; type: ADME, organism-based; parameters: dose 10 mg/kg, route subcutaneous; conditions: read-out: BPR
Procedure, shortened: (§6)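 Male Swiss SPF mice, single subcutaneous dose of 10 mg/kg in 20% HP-β-CD at pH 4. Brain levels (ng/g) and plasma levels (ng/mL) measured at the stated time after dosing; brain-to-plasma ratio taken from these. Geometric mean of at least two runs ± SEM.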

[20] = AUC (0 to infinity) in Sprague-Dawley rat at 10 mg/kg, po and 2.5 mg/kg, iv; type: ADME, organism-based; conditions: plasma; procedure, shortened: as §4
[21] = Ratio of drug level in brain to plasma of SPF Swiss mouse at 10 mg/kg, sc after 2 hrs; type: ADME, organism-based; parameters: dose 10 mg/kg, route subcutaneous; conditions: read-out: BPR; procedure, shortened: as §6
[22] = Drug uptake in SPF Swiss mouse brain at 10 mg/kg, sc after 4 hrs; type: ADME, organism-based; parameters: dose 10 mg/kg, route subcutaneous; conditions: read-out: Drug uptake; procedure, shortened: as §5
[23] = Clearance in Sprague-Dawley rat at 10 mg/kg, po and 2.5 mg/kg, iv; type: ADME, organism-based; conditions: in vivo
[24] = Half life in Sprague-Dawley rat at 10 mg/kg, po and 2.5 mg/kg, iv; type: ADME, organism-based; conditions: in vivo; procedure, shortened: as §4
[25] = Plasma concentration in SPF Swiss mouse at 10 mg/kg, sc after 2 hrs; type: ADME, organism-based; parameters: dose 10 mg/kg, route subcutaneous; procedure, shortened: as §5
[26] = Plasma concentration in SPF Swiss mouse at 10 mg/kg, sc after 1 hr; type: ADME, organism-based; parameters: dose 10 mg/kg, route subcutaneous; procedure, shortened: as §5
[27] = Ratio of drug level in brain to plasma of SPF Swiss mouse at 10 mg/kg, sc after 1 hr; type: ADME, organism-based; parameters: dose 10 mg/kg, route subcutaneous; conditions: read-out: BPR; procedure, shortened: as §6
[28] = Drug uptake in SPF Swiss mouse brain at 10 mg/kg, sc after 2 hrs; type: ADME, organism-based; parameters: dose 10 mg/kg, route subcutaneous; conditions: read-out: Drug uptake; procedure, shortened: as §5

| Compound | Emax [1] | metabolised at 0.25 h, 5 µM [2] | EC50 [3] | metabolised at 0.25 h, 5 µM [4] | other results |
| --- | --- | --- | --- | --- | --- |
| N#Cc1c(-c2ccc3c(ccn3CC3CC3)c2)ccn2c(CC(F)(F)F)cnc12 | 230% | 40% | 190 nM | 24% |  |
| O[C@H]1CC[C@H](Nc2ccc(-c3ccn4c(CC(F)(F)F)cnc4c3Cl)cc2Cl)CC1 | 293% | 15% | 150 nM | 16% | concentration at 4 h [5]: 708 ng/mL; Kp at 2 h [6]: 1; concentration at 1 h [7]: 2140 ng/mL; Kp at 4 h [8]: 0.7; concentration at 2 h [9]: 1280 ng/mL; concentration at 2 h [10]: 1220 ng/g; Kp at 1 h [11]: 0.5; concentration at 4 h [12]: 485 ng/g; concentration at 1 h [13]: 1000 ng/g |
| N#Cc1c(-c2ccc(OC3CCOCC3)c(Cl)c2)ccn2c(CC(F)(F)F)cnc12 | 173% | 50% | 617 nM | 29% |  |
| FC(F)(F)Cc1cnc2c(Cl)c(-c3cc(Cl)c4c(ccn4CC4CC4)c3)ccn12 | 193% | 70% |  | 1% |  |
| N#Cc1c(-c2cc(Cl)c3c(ccn3CC3CC3)c2)ccn2c(CC(F)(F)F)cnc12 | 200% | 74% |  | 19% |  |
| N#Cc1c(-c2ccc3c(ccn3[C@H]3CC[C@H](O)CC3)c2)ccn2c(CC(F)(F)F)cnc12 | 237% | 15% | 330 nM | 4% | Tmax [14]: 1.7 h; concentration at 4 h [15]: 3860 ng/mL; bioavailability [16]: 50%; Cmax [17]: 1060 ng/mL; concentration at 1 h [18]: 322 ng/g; Kp at 4 h [19]: 0.1; AUC(0-inf) [20]: 7520 ng·h/mL; Kp at 2 h [21]: 0.1; concentration at 4 h [22]: 280 ng/g; clearance [23]: 11.7 mL/min/kg; half-life [24]: 2.8 h; concentration at 2 h [25]: 4500 ng/mL; concentration at 1 h [26]: 4170 ng/mL; Kp at 1 h [27]: 0.1; concentration at 2 h [28]: 469 ng/g |
| Cn1ccc2cc(-c3ccn4c(CC(F)(F)F)cnc4c3C#N)cc(Cl)c21 | 184% | 62% | 120 nM | 51% |  |
